Assay results: ChEMBL document CHEMBL4376862, “Synthesis and evaluation of novel chlorophyll a derivatives as potent photosensitizers for photodynamic therapy” (Eur J Med Chem, 2020)
The source made the active and inactive calls. The rule behind the calls is not given here.

Columns and labels:
A549 = assay: Photodynamic antitumor activity against human A549 cells xenografted in BALB/c nude mouse at 0.15 mg/kg, iv followed by laser light irradiation at 120 J/cm2 measured after 14 days; type: functional, organism-based
Summary of the method: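 Male BALB/c nude mice (5–6 weeks, 14–16 g) given 2×10^6 A549 cells s.c. in 0.2 mL PBS; at 6–7 mm tumors randomized into ten groups; drug via tail vein, 650 nm diode laser 120 J/cm2 at 180 mW/cm2 24 h later; caliper volume a×b²/2, followed 14 days.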

[1] = Drug localization in mitochondria of human A549 cells at 1 uM after 4 hrs by mito-tracker green based fluorescence microscopic method; type: ADME; settings: a549, 4 h
Summary of the method: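 A549 cells on coverslips at 1×10^4 cells/mL exposed to […] (so in the source) photosensitizer in complete medium for 4 h, washed, fixed in 4% paraformaldehyde 20 min, then probed 30 min at 37 °C with Mito-Tracker Green, Lyso-Tracker Blue or ER-Tracker Green; fluorescence microscopy, three repeats, minimal ambient light.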

[2] = Drug uptake in BALB/c nude mouse xenografted with A549 cells assessed as drug level in tumor tissue at 0.3 mg/kg, iv measured upto 24 hrs by fluorescence assay; type: ADME, organism-based, Neoplasm; settings: in vivo
Summary of the method: (§1)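 A549 tumor-bearing mice dosed via tail vein (1 mg/kg in methods; 0.3 mg/kg in text) at tumors ~150–170 mm3, n = 3; whole-body imaging 0–24 h; at 6 and 12 h mice killed, heart, liver, spleen, lung, kidney, brain, tumor imaged ex vivo, excitation 420 nm, emission 650 nm.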

[3] = Induction of ROS generation in DMF solution assessed as ROS quantum yield at 2 uM followed by irradiation measured every 10 secs by spectrophotometric analysis; type: functional
[4] = Absorption property of compound in DMSO assessed as strong absorption wavelength at 1 x 10^-3 M by UV-spectra analysis; type: physicochemical; settings: 1000 µM
Summary of the method: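 Stocks 1 mM in DMSO; spectra run over […] range (units as printed), 300–800 nm in 1 nm steps, room temperature, quartz cuvettes, UV-vis spectrophotometer.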

Cavia porcellus = assay: Phototoxicity in guinea pig assessed as change in back skin weight 4.5 mg/kg, iv followed by 10 mW/cm2 light irradiation for 10 mins measured after 1day of light irradiation (reference value: 72.4 +/- 3.1 mg); type: organism-based; settings: in vivo, 24 h
Mus musculus = assay: Phototoxicity in ICR mouse assessed as change in exposed neck skin 0.45 mg/kg, iv in presence of 10 mW/cm2 light irradiation for 10 mins upto 7 days measured after 1day of light irradiation by H and E staining based microscopic analysis; type: organism-based; settings: in vivo
[5] = Drug uptake in human A549 cells incubated upto 24 hrs by fluorescence spectrophotometer analysis; type: ADME, cell-based; settings: a549, 24 h
Summary of the method: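 A549 cells (F-12K, 10% FBS, 37 °C, 5% CO2) grown in 24 wells and exposed to photosensitizer for 0.5, 1, 2, 4, 8, 12 or 24 h; cells harvested by digestion, fluorescence read on a spectrophotometer.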

[6] = Drug uptake in BALB/c nude mouse xenografted with A549 cells assessed as drug level in spleen at 0.3 mg/kg, iv measured at 12 hrs by fluorescence assay; type: ADME, organism-based; settings: in vivo; summary of the method: as §1

Compound | Activity (A549) | Drug uptake [1] | Drug uptake [2] | Ratio [3] | Activity [4] [nm] | Activity (Cavia porcellus) [mg] | Activity (Mus musculus) | Drug uptake [5] | Drug uptake [6]
CCCCOC(C)c1c(C)c2cc3nc(c4c5[nH]c(cc6nc(cc1[nH]2)C(C)=C6CC)c(C)c5C(=O)C4)[C@@H](CCC(=O)NCC(=O)CCC(=O)O)[C@@H]3C (stereo partly drawn) | Active | Active | Active | 1.56 | 660 to 670 | 75.2 | Non-Toxic | Active | Not Active
CCC1=C(C)c2cc3[nH]c(cc4nc(c5c6[nH]c(cc1n2)c(C)c6C(=O)C5)[C@@H](CCC(=O)NCC(=O)CCC(=O)O)[C@@H]4C)c(C)c3C(C)OCCO (stereo partly drawn) | Active | Active | Active | 1.35 | 660 to 670 | 74.3 | Non-Toxic | Active | Not Active
